Measured values of several laboratories.
Compare with care: the assays were run in different laboratories.
TAOK1: Serine/threonine-protein kinase TAO1 (TAOK1, Homo sapiens, UniProt Q7L7X3)
MC1R: Melanocyte-stimulating hormone receptor (MC1R, Homo sapiens, UniProt Q01726)

For `CNS(=O)(=O)c1ccc(Nc2ncc(C(F)(F)F)c(N3CCC[C@](C)(O)C3)n2)c(C)c1`, the remaining binding was 5.3% (TAOK1; binding, competition with immobilised ligand; 1 µM).
`CCCC[C@H](NC(C)=O)C(=O)N[C@H]1CC(=O)NCCCC[C@@H](C(=O)N2CCC[C@@H]2C(=O)N[C@@H](C(=O)N2CCC[C@@H]2C(N)=O)C(C)C)NC(=O)[C@H](Cc2c[nH]c3ccccc23)NC(=O)[C@H](CCCNC(=N)N)NC(=O)[C@@H](Cc2ccccc2)NC(=O)[C@@H]2CCCN2C1=O` gave an Emax of 102% (MC1R; cAMP, agonist).
`NC/C(=C\F)COc1cccc(Cn2c(=S)[nH]c(=O)c3[nH]cnc32)c1` has an inhibition of < 50% (Neuropeptide Y receptor type 1 (NPY1R, Homo sapiens, UniProt P25929); ligand displacement, radioligand; 10 µM).
`Cc1cc2c(C(N)=O)c(N)n(-c3c(C)ccc(O)c3C)c2nc1C` has an inhibition of 84% (Serine/threonine-protein kinase B-raf (BRAF, Homo sapiens, UniProt P15056); enzyme activity, inhibitor, ADP detection; 0.3704 µM).
For `Cc1cc(O)c(-c2ccc([C@@H](C)CN(C)C)cc2)c2c1[nH]c(=O)c1sccc12`, the inhibition was 1.19% (Cyclin-dependent kinase 6 (CDK6, Homo sapiens, UniProt Q00534); enzyme activity, inhibitor; 0.1 µM).
With `CC(=O)N[C@H](CCCNC(=N)N)C(=O)N[C@H]1CSSC[C@@H](C(N)=O)NC(=O)[C@H](Cc2c[nH]c3ccccc23)NC(=O)[C@H](CCCNC(=N)N)NC(=O)[C@@H](Cc2ccccc2)NC(=O)[C@H](Cc2c[nH]cn2)NC(=O)[C@H](CCC(=O)O)NC1=O` the Emax was 91% (Melanocortin receptor 3 (MC3R, Homo sapiens, UniProt P41968); cAMP, agonist; CHO-K1).
`CCCCC(=O)Nc1ccc(-c2ccc3ncn(CCC)c(=O)c3c2)cn1` has a remaining binding of 85% (Calcium/calmodulin-dependent protein kinase type 1B (PNCK, Homo sapiens, UniProt Q6P2M8); binding, competition with immobilised ligand; 0.5 µM).
The remaining binding of `C[C@]1(O)CCCN(c2nc(Nc3ccc(S(=O)(=O)N[C@H]4CC[C@H](CN5CCN(c6ccc(C7CCC(=O)NC7=O)cc6F)CC5)CC4)cc3Cl)ncc2C(F)(F)F)C1` (some centres unmarked) is reported as 91% (TAOK1; binding, competition with immobilised ligand; 1 µM).
For `COc1ccc2oc(-c3ccc4nc(N)oc4c3)c/c(=N\c3ccccc3NC(=O)CCN)c2c1`, the remaining binding was 98% (Cyclin-dependent kinase 6, with cyclin D3 (CDK6, Homo sapiens, UniProt Q00534); binding; 1 µM).
With `CCCC[C@H](NC(C)=O)C(=O)N[C@@H](C)C(=O)N[C@@H](Cc1c[nH]cn1)C(=O)N[C@@H](Cc1ccccc1)C(=O)N[C@@H](CCCNC(=N)N)C(=O)N[C@H](Cc1c[nH]c2ccccc12)C(=O)N[C@@H](CC(=O)O)C(=O)N[C@@H](CCCNC(=N)N)C(=O)N[C@@H](Cc1ccccc1)C(=O)N[C@@H](C(=O)N1CCC[C@@H]1C(N)=O)C(C)C` the Emax was 100% (MC1R; cAMP, agonist).
`CCN1/C(=C/C(C)=O)Sc2ccc(F)cc21` gave an inhibition of 12.4% (Adenosine receptor A3 (ADORA3, Homo sapiens, UniProt P0DMS8); ligand displacement, radioligand; 10 µM).
For `C1=C/COCc2cc(ccc2OCCN2CCCC2)Nc2nccc(n2)-c2cccc(c2)COC/1`, the remaining binding was 100% (Protein kinase C delta type (PRKCD, Homo sapiens, UniProt Q05655); binding; 0.1 µM).
The inhibition of `C#Cc1cc(-c2cc(Nc3nc(N[C@@H](C)c4ccc(F)cn4)ncc3Cl)n[nH]2)ccc1C=O` is reported as 67.2% (Non-receptor tyrosine-protein kinase TYK2 (TYK2, Homo sapiens, UniProt P29597); enzyme activity, inhibitor; 0.2 µM).
With `N#Cc1ccc(NC(=O)Nc2ccccc2)cc1` the remaining binding was 99% (Non-receptor tyrosine-protein kinase TYK2, JH1 (TYK2, Homo sapiens, UniProt P29597); cell-free assay, competition with immobilised ligand; 25 µM).
